GASC1 inh – blocks human GASC-1 (KDM4C) demethylase activity. Q9H3R0. GST-KDM4C 2-372, H3K9me3 peptide, LANCE TR-FRET. inhibition, % at 12.5 µM. actives 0.15% (n = 96,000);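 active means mean replicate inhibition above about 25%, with at least 55% of replicates also reaching it, limit read from the data, passing the limit was not always enough; inconclusive means only one of those two conditions met; inactive means neither condition met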
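Material: N-terminal GST-fused human GASC-1 (KDM4C) fragment, residues 2-372. Input: 10 nM enzyme. Incubation: enzyme reaction 30 min, then detection 60 min, both room temperature. Doses: one test concentration per compound. Read-out basis: inhibition from TR-FRET ratio decrease. Detection: LANCE TR-FRET, excitation 340 nm, emissions 618 and 671 nm.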
Pf Dd2 growth – inhibitors of Plasmodium falciparum Dd2 growth; P. falciparum Dd2 growth, SYBR Green, 72 h; stronger effect = lower value; activity change, % at 10 µM; actives 2.3% (n = 94,000); in the data active means activity change below about -80%; inconclusive means no clear call, values can overlap the other calls
T cruzi growth – blocks T. cruzi growth in NIH3T3 culture; T. cruzi beta-gal in NIH3T3, GalScreen luminescence, 90 h; AID 624255; actives 5.9% (n = 77,000); inhibition, % at 8.34 µM;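 active means mean inhibition above about 93%, with at least 55% of replicates each passing it, limit read from the data, passing the limit was not always enough; inconclusive means only one of those two conditions holds; inactive means neither condition holds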
IDH1 mut inh – IDH1 R132H (human) inhibition; actives 0.18% (n = 70,000); O75874; IDH1 R132H reductase, diaphorase/resazurin fluorescence, 60 min; inhibition, % at 10 µM; in the data active means inhibition above about 34%; inconclusive means no clear call, values can overlap the other calls; inactive means below about 11%;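 further: 0% = DMSO and 100% = no enzyme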
Target sequence (O75874 whole entry R132H): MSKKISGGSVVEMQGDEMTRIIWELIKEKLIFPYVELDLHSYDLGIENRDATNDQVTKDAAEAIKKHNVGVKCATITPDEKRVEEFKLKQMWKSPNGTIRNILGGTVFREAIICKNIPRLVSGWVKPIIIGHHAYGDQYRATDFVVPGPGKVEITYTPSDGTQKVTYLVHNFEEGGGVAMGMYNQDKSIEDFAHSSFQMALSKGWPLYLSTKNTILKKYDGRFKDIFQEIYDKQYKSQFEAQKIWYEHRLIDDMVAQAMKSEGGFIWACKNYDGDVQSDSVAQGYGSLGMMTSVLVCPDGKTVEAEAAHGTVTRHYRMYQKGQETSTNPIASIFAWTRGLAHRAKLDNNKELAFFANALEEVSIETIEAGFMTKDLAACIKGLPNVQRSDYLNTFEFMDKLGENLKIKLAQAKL
* = called active by the depositor; ? = inconclusive; / = no result given. Shown are actives, neighbours in structure and some others; about 5.8% of the full set was active somewhere.

SMILES | GASC1 inh | Pf Dd2 growth | T cruzi growth | IDH1 mut inh
Cc1ccc(-c2ccc3c(c2)O[C@@H](CN(C)C(=O)Nc2ccc(F)cc2)[C@H](C)CN([C@H](C)CO)S3(=O)=O)cc1 | 0 | -62 | 64 | -1
O=C(C1CCOCC1)N1CC[C@@H]2[C@H]1c1cc(-c3cccc(F)c3)ccc1N[C@@H]2CO | -1 | 5 | 49 | /
C[C@H](CO)N1C[C@H](C)[C@@H](CN(C)C(=O)Nc2ccccc2)Oc2ccc(NC(=O)Nc3ccc(C(F)(F)F)cc3)cc2CC1=O | -1 | -85* | 28 | 2
COc1cccc(NC(=O)CSc2nnc(-c3ccccc3)n2-c2ccc(Cl)cc2)c1 | / | / | / | 0
Nc1ccc2nc(SCC(=O)Nc3ccc(Oc4ccccc4)cc3)sc2c1 | / | / | / | 0
COc1ccc(NC(=O)Nc2ccc3c(c2)C(=O)N([C@@H](C)CO)C[C@@H](C)[C@@H](CN(C)Cc2ccc(C(F)(F)F)cc2)OCCCC[C@H](C)O3)cc1 | 0 | -76 | 75 | 0
Cc1noc(C)c1NC(=O)N(C)C[C@H]1Oc2c(NC(=O)Nc3ccc(C(F)(F)F)cc3)cccc2C(=O)N([C@@H](C)CO)C[C@H]1C | 1 | -86* | 90 | -1
COc1ccc(C#Cc2ccc([C@@H]3[C@@H](CO)N4C(=O)CN(C(=O)c5ccccc5)C[C@H]34)cc2)cc1 | -5 | -87* | / | /
CCCC#Cc1ccc2c(c1)[C@H]1[C@H](CCN1Cc1ccccc1F)[C@@H](CO)N2 | 0 | -83* | / | /
COc1ccc(S(=O)(=O)Nc2ccc3c(c2)C(=O)N([C@H](C)CO)C[C@@H](C)[C@@H](CN(C)C(=O)C2CCCCC2)OCCCC[C@@H](C)O3)cc1 | 16 | -76 | 78 | /
Cc1ccc(N(CC(=O)Nc2cc(Cl)ccc2C)S(C)(=O)=O)c(C)c1 | / | / | / | 0
CCCc1cn([C@H]2C[C@@H]3O[C@H](CO)CC[C@@H]3O[C@@H]2CCc2ccc(-c3ccc(OC)cc3)cc2)nn1 | / | -83* | / | /
COc1ccccc1NC(=O)Cn1nnc(-c2ccc(C(F)(F)F)cc2)n1 | / | / | / | 0
COc1ccc(CN(C)C[C@H]2OCCCC[C@@H](C)Oc3ccc(NC(=O)Nc4ccc(F)cc4)cc3C(=O)N([C@H](C)CO)C[C@H]2C)cc1 | -2 | -58 | 86 | /
CCC(=O)N1CCC2(CC1)CN(S(=O)(=O)c1ccccc1)[C@@H](CO)c1[nH]c3cc(OC)ccc3c12 | 1 | -92* | / | /
COc1ccc(S(=O)(=O)N(C)C[C@H]2OCCCC[C@@H](C)Oc3ccc(NC(=O)Nc4ccc(C(F)(F)F)cc4)cc3C(=O)N([C@@H](C)CO)C[C@@H]2C)cc1 | -1 | -85* | 80 | 2
COc1ccccc1NC(=O)N1CCCCN2[C@H](CO)[C@H](c3ccc(-c4cccc(C)c4)cc3)[C@H]2C1 | -1 | -86* | 75 | /
C[C@@H]1CN([C@@H](C)CO)C(=O)c2cc(NS(=O)(=O)c3cccs3)ccc2O[C@@H](C)CCCCO[C@@H]1CN(C)S(=O)(=O)c1ccc(F)cc1 | -2 | -83* | 61 | /
CCCn1nnc(NC(=O)COc2ccc(C)cc2C)n1 | / | / | / | 0
COC(=O)[C@H]1[C@H](CO)[C@H]2Cn3c(ccc(-c4cccc(OC)c4)c3=O)[C@H]2N1CC1CC1 | 4 | 0 | 75 | /
Cc1ccccc1NC(=O)CSc1ncnc2c1sc1nc(N3CCOCC3)c3c(c12)CCCC3 | / | / | / | 0
Cc1nnc(SCC(=O)n2c3c(c4ccccc42)CCCC3)n1C | / | / | / | 0
C[C@@H]1CCCCO[C@@H](CN(C)Cc2ccc(Cl)c(Cl)c2)[C@H](C)CN([C@H](C)CO)C(=O)c2cc(NS(=O)(=O)c3ccc(F)cc3)ccc2O1 | 1 | -84* | 87 | /
COc1ccc(C#Cc2ccc([C@@H]3[C@H](CO)N4CCCCN(C(=O)Nc5ccccc5F)C[C@@H]34)cc2)cc1 | -3 | -82* | 39 | /
CCCC(=O)N1CC2(C1)CN(Cc1ccccc1F)[C@H](CO)c1c2c2ccc(OC)cc2n1C | 0 | -87* | / | /
C[C@@H]1CN([C@H](C)CO)C(=O)c2cc(NC(=O)Cc3ccccc3)ccc2O[C@@H](C)CCCCO[C@H]1CN(C)C(=O)Nc1cccc2ccccc12 | 0 | -87* | 73 | 0
Cc1noc(C)c1S(=O)(=O)Nc1ccc2c(c1)CC(=O)N([C@@H](C)CO)C[C@@H](C)[C@@H](CN(C)Cc1ccc(C(=O)Nc3ccccc3N)cc1)O2 | 1 | -93* | / | /

Screening results deposited in PubChem BioAssay by Broad Institute.
